Results from ChEMBL document CHEMBL3994591, “Novel ferulic amide derivatives with tertiary amine side chain as acetylcholinesterase and butyrylcholinesterase inhibitors: The influence of carbon spacer length, alkylamine and aromatic group” (Eur J Med Chem, 2017).

B1: Acetylcholinesterase (Homo sapiens), P22303 (protein)
chain: MRPPQCLLHTPSLASPLLLLLLWLLGGGVGAEGREDAELLVTVRGGRLRGIRLKTPGGPVSAFLGIPFAEPPMGPRRFLPPEPKQPWSGVVDATTFQSVCYQYVDTLYPGFEGTEMWNPNRELSEDCLYLNVWTPYPRPTSPTPVLVWIYGGGFYSGASSLDVYDGRFLVQAERTVLVSMNYRVGAFGFLALPGSREAPGNVGLLDQRLALQWVQENVAAFGGDPTSVTLFGESAGAASVGMHLLSPPSRGLFHRAVLQSGAPNGPWATVGMGEARRRATQLAHLVGCPPGGTGGNDTELVACLRTRPAQVLVNHEWHVLPQESVFRFSFVPVVDGDFLSDTPEALINAGDFHGLQVLVGVVKDEGSYFLVYGAPGFSKDNESLISRAEFLAGVRVGVPQVSDLAAEAVVLHYTDWLHPEDPARLREALSDVVGDHNVVCPVAQLAGRLAAQGARVYAYVFEHRASTLSWPLWMGVPHGYEIEFIFGIPLDPSRNYTAEEKIFAQRLMRYWANFARTGDPNEPRDPKAPQWPPYTAGAQQYVSLDLRPLEVRRGLRAQACAFWNRFLPKLLSATDTLDEAERQWKAEFHRWSSYMVHWKNQFDHYSKQDRCSDL

Experiments:
[1] = Octanol-water partition coefficient, log P of the compound at pH 7.4 by shake flask method; format: physicochemical
How it was run: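 Shake flask partition between octanol and PBS (pH 7.4). Mixture shaken at 37 °C overnight, then centrifuged at 2000 rpm for 20 min. Phases analysed by C18 HPLC with methanol-0.1% TEA (85:15, v/v) at 1.0 mL/min and 32 °C, detection at 322 nm. Run in triplicate, log P calculated.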

[2] = molecular target: Cholinesterase (Homo sapiens, UniProt P06276); assay: Inhibition of butyrylcholinesterase (unknown origin) using butyrylthiocholine iodide as substrate after 25 mins by Ellmann method
How it was run: (§1)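 Modified Ellman assay, triplicate. Compounds dissolved in Tween 80, diluted with water to five concentrations. Mix: enzyme […], substrate (acetylthiocholine iodide or butyrylthiocholine iodide) and test compound in phosphoric acid buffer, pH 8.0, 0.1 mol/L. Incubated 25 min at 30 °C, then terminated. IC50 reported as mean ± SD of three experiments.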

[3] = Inhibition of carboxylesterase (unknown origin) using 4-nitrophenyl acetate as substrate by UV-Vis spectrophotometer; design: species or system Homo sapiens
How it was run: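 Read-out was 4-nitrophenol released by CaE hydrolysis of 1.0 mmol/L 4-nitrophenyl acetate, measured at 405 nm. Reactions ran in 100 mmol/L potassium phosphate buffer, pH 8.0, at 25 °C. CaE activity was taken as proportional to 4-nitrophenol concentration.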

[4] = organism: Homo sapiens; assay: Selectivity index, ratio of IC50 for butyrylcholinesterase (unknown origin) to IC50 for acetylcholinesterase (unknown origin)
[5] = molecular target: T1, Acetylcholinesterase (Homo sapiens, UniProt P22303); assay: Inhibition of acetylcholinesterase (unknown origin) using acetylthiocholine iodide as substrate after 25 mins by Ellmann method; how it was run: as §1
[6] = molecular target: T1, Acetylcholinesterase; assay: Potency index, ratio of rivastigmine IC50 to compound IC50 for acetylcholinesterase (unknown origin)
[7] = compound: COc1cc(/C=C/C(=O)Nc2ccccc2)ccc1OCCCCCCN1CCCCC1; assay: Mixed type inhibition of acetylcholinesterase (unknown origin) assessed as Km for substrate at 0.82 uM using acetylthiocholine iodide as substrate by Michaelis-Menten plot analysis (reference value: 5.99 mM); conditions: Homo sapiens
[8] = compound: COc1cc(/C=C/C(=O)Nc2ccccc2)ccc1OCCCCCCN1CCCCC1; assay: Mixed type inhibition of acetylcholinesterase (unknown origin) assessed as enzyme Vmax at 0.82 uM using acetylthiocholine iodide as substrate by Michaelis-Menten plot analysis (reference value: 0.027 deltaA/min); conditions: Homo sapiens
[9] = compound: COc1cc(/C=C/C(=O)Nc2ccccc2)ccc1OCCCCCCN1CCCCC1; assay: Mixed type inhibition of acetylcholinesterase (unknown origin) assessed as enzyme Vmax at 0.41 uM using acetylthiocholine iodide as substrate by Michaelis-Menten plot analysis (reference value: 0.027 deltaA/min); conditions: Homo sapiens
[10] = compound: COc1cc(/C=C/C(=O)Nc2ccccc2)ccc1OCCCCCCN1CCCCC1; assay: Mixed type inhibition of acetylcholinesterase (unknown origin) assessed as Km for substrate at 0.41 uM using acetylthiocholine iodide as substrate by Michaelis-Menten plot analysis (reference value: 5.99 mM); conditions: Homo sapiens
[11] = compound: COc1cc(/C=C/C(=O)Nc2ccccc2)ccc1OCCCCCCN1CCCCC1; assay: Mixed type inhibition of acetylcholinesterase (unknown origin) assessed as Km for substrate at 0.18 uM using acetylthiocholine iodide as substrate by Michaelis-Menten plot analysis (reference value: 5.99 mM); conditions: Homo sapiens
[12] = compound: COc1cc(/C=C/C(=O)Nc2ccccc2)ccc1OCCCCCCN1CCCCC1; assay: Mixed type inhibition of acetylcholinesterase (unknown origin) assessed as enzyme Vmax at 0.18 uM using acetylthiocholine iodide as substrate by Michaelis-Menten plot analysis (reference value: 0.027 deltaA/min); conditions: Homo sapiens

Sequence of Cholinesterase (P06276 whole entry): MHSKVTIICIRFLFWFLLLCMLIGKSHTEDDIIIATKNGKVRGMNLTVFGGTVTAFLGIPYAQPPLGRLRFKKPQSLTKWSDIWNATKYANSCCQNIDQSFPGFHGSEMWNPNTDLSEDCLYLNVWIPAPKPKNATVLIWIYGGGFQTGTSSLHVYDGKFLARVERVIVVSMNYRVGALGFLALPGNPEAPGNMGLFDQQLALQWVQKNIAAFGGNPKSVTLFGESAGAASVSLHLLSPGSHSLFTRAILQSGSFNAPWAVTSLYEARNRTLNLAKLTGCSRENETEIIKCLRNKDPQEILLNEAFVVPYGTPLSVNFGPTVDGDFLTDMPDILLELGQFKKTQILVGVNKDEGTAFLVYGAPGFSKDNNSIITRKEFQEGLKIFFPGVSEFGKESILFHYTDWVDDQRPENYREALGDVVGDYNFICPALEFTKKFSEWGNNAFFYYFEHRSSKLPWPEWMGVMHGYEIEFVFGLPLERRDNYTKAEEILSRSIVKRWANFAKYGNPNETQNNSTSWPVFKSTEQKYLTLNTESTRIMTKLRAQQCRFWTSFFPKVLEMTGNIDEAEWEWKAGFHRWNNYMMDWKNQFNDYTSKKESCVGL

Molecule | logD [1] | IC50 [2] | IC50 [3] | Ratio IC50 [4] | IC50 [5] | Ratio IC50 [6] | Km [7] | Vmax [8] | Vmax [9] | Km [10] | Km [11] | Vmax [12]
CCN(CC)CCCCCCCCOc1ccc(/C=C/C(=O)O)cc1OC | 1.51 | 302 µM | > 500 µM | 95.1 | 3.18 µM | – | – | – | – | – | – | –
CCN(CC)CCOc1ccc(/C=C/C(=O)Nc2ccccc2)cc1OC | 1.53 | 11.5 µM | > 500 µM | 0.28 | 41.1 µM | – | – | – | – | – | – | –
COc1cc(/C=C/C(=O)Nc2ccccc2)ccc1OCCCCCCCCN1CCCCC1 | 1.79 | 5.45 µM | > 500 µM | 1.32 | 4.12 µM | – | – | – | – | – | – | –
COc1cc(/C=C/C(=O)O)ccc1OCCCCCCN1CCCC1 | 1.29 | 287 µM | > 500 µM | 4.1 | 69.9 µM | – | – | – | – | – | – | –
CCN(CC)CCCOc1ccc(/C=C/C(=O)Nc2ccccc2)cc1OC | 1.57 | 16.9 µM | > 500 µM | 0.71 | 23.7 µM | – | – | – | – | – | – | –
COc1cc(/C=C/C(=O)Nc2ccccc2)ccc1OCCCCN(C)C | 1.57 | 25.9 µM | > 500 µM | 0.26 | 100 µM | – | – | – | – | – | – | –
COc1cc(/C=C/C(=O)Nc2ccccc2)ccc1OCCCCCCN1CCCC1 | 1.76 | 2.23 µM | > 500 µM | 2.01 | 1.11 µM | 9 | – | – | – | – | – | –
COc1cc(/C=C/C(=O)Nc2ccccc2)ccc1OCCCCCCCCCCN1CCCCC1 | 1.83 | 4.84 µM | > 500 µM | 0.44 | 11.1 µM | – | – | – | – | – | – | –
COc1cc(/C=C/C(=O)Nc2ccccc2)ccc1OCCCCCN1CCCC1 | 1.64 | 4.78 µM | > 500 µM | 0.77 | 6.21 µM | – | – | – | – | – | – | –
CCN(CC)CCCCOc1ccc(/C=C/C(=O)Nc2ccccc2)cc1OC | 1.59 | 25.1 µM | > 500 µM | 0.6 | 41.6 µM | – | – | – | – | – | – | –
COc1cc(/C=C/C(=O)Nc2ccccc2)ccc1OCCN1CCCCC1 | 1.56 | 2.34 µM | > 500 µM | 0.12 | 19.4 µM | – | – | – | – | – | – | –
COc1cc(/C=C/C(=O)Nc2ccccc2)ccc1OCCCCN1CCCC1 | 1.6 | 3.83 µM | > 500 µM | 0.16 | 24.4 µM | – | – | – | – | – | – | –
COc1cc(/C=C/C(=O)Nc2ccccc2)ccc1OCCCCCN(C)C | 1.61 | 12.1 µM | > 500 µM | 0.37 | 33 µM | – | – | – | – | – | – | –
COc1cc(/C=C/C(=O)Nc2ccccc2)ccc1OCCCCCCN(C)C | 1.69 | 6.72 µM | > 500 µM | 0.8 | 8.4 µM | – | – | – | – | – | – | –
COc1cc(/C=C/C(=O)Nc2ccccc2)ccc1OCCCCN1CCCCC1 | 1.61 | 5.69 µM | > 500 µM | 0.8 | 7.14 µM | – | – | – | – | – | – | –
COc1cc(/C=C/C(=O)Nc2ccccc2)ccc1OCCCCCN1CCCCC1 | 1.65 | 5.9 µM | > 500 µM | 1.23 | 4.8 µM | – | – | – | – | – | – | –
CCOC(=O)/C=C/c1ccc(OCCCCCCCCN(CC)CC)c(OC)c1 | 1.98 | 13 µM | > 500 µM | 8.37 | 1.56 µM | – | – | – | – | – | – | –
COc1cc(/C=C/C(=O)Nc2ccccc2)ccc1OCCCCCCCCN(C)C | 1.74 | 10.4 µM | > 500 µM | 1.16 | 8.95 µM | – | – | – | – | – | – | –
CCN(CC)CCCCCCOc1ccc(/C=C/C(=O)Nc2ccccc2)cc1OC | 1.7 | 4.86 µM | > 500 µM | 2.66 | 1.83 µM | – | – | – | – | – | – | –

Molecule | logD [1] | IC50 [2] | IC50 [3] | Ratio IC50 [4] | IC50 [5] | Ratio IC50 [6] | Km [7] | Vmax [8] | Vmax [9] | Km [10] | Km [11] | Vmax [12]
COc1cc(/C=C/C(=O)Nc2ccccc2)ccc1OCCN(C)C | 1.5 | 23.3 µM | > 500 µM | 1 | 23.2 µM | – | – | – | – | – | – | –
CCOC(=O)/C=C/c1ccc(OCCCCCCN(CC)CC)c(OC)c1 | 1.8 | 11.4 µM | > 500 µM | 5.87 | 1.94 µM | – | – | – | – | – | – | –
CCN(C)C(=O)Oc1cccc([C@H](C)N(C)C)c1 [RIVASTIGMINE] | 1.68 | – | 31.1 µM | – | – | – | – | – | – | – | – | –
COc1cc(/C=C/C(=O)Nc2ccccc2)ccc1OCCCCCCCCN1CCCC1 | 1.78 | 4.03 µM | > 500 µM | 1.38 | 2.91 µM | – | – | – | – | – | – | –
COc1cc(/C=C/C(=O)Nc2ccccc2)ccc1OCCCCCCCCCCN1CCCC1 | 1.86 | 2.99 µM | > 500 µM | 0.22 | 13.5 µM | – | – | – | – | – | – | –
CCOC(=O)/C=C/c1ccc(OCCCCCCN2CCCC2)c(OC)c1 | 1.82 | 377 µM | > 500 µM | 74.6 | 5.05 µM | – | – | – | – | – | – | –
COc1cc(/C=C/C(=O)O)ccc1OCCCCCCN1CCCCC1 | 1.32 | 146 µM | > 500 µM | 3.2 | 45.6 µM | – | – | – | – | – | – | –
COc1cc(/C=C/C(=O)Nc2ccccc2)ccc1O | 1.42 | > 500 µM | > 500 µM | – | > 500 µM | – | – | – | – | – | – | –
CCOC(=O)/C=C/c1ccc(OCCCCCCN2CCCCC2)c(OC)c1 | 1.81 | 41.8 µM | > 500 µM | 15.8 | 2.65 µM | – | – | – | – | – | – | –
COc1cc(/C=C/C(=O)Nc2ccccc2)ccc1OCCCN1CCCCC1 | 1.58 | 4.78 µM | > 500 µM | 0.33 | 14.5 µM | – | – | – | – | – | – | –
COc1cc(/C=C/C(=O)Nc2ccccc2)ccc1OCCCN1CCCC1 | 1.57 | 14.2 µM | > 500 µM | 0.38 | 37.1 µM | – | – | – | – | – | – | –
COc1cc(/C=C/C(=O)Nc2ccccc2)ccc1OCCN1CCCC1 | 1.54 | 12.7 µM | > 500 µM | 0.36 | 35.1 µM | – | – | – | – | – | – | –
COc1cc(/C=C/C(=O)Nc2ccccc2)ccc1OCCCCCCCCCCN(C)C | 1.8 | 20.6 µM | > 500 µM | 2.07 | 9.93 µM | – | – | – | – | – | – | –
CCN(CC)CCCCCCCCOc1ccc(/C=C/C(=O)Nc2ccccc2)cc1OC | 1.75 | 3.98 µM | > 500 µM | 2.93 | 1.36 µM | – | – | – | – | – | – | –
CCN(CC)CCCCCOc1ccc(/C=C/C(=O)Nc2ccccc2)cc1OC | 1.63 | 22.1 µM | > 500 µM | 1.17 | 19 µM | – | – | – | – | – | – | –
CCN(CC)CCCCCCCCCCOc1ccc(/C=C/C(=O)Nc2ccccc2)cc1OC | 1.83 | 8.47 µM | > 500 µM | 0.57 | 14.9 µM | – | – | – | – | – | – | –
CCN(CC)CCCCCCOc1ccc(/C=C/C(=O)O)cc1OC | 1.29 | 263 µM | > 500 µM | 98.6 | 2.67 µM | – | – | – | – | – | – | –
COc1cc(/C=C/C(=O)Nc2ccccc2)ccc1OCCCN(C)C | 1.55 | 20 µM | > 500 µM | 0.59 | 33.9 µM | – | – | – | – | – | – | –
B1 | – | – | – | – | – | – | 8.85 mM | 0.015 deltaA/min | 0.019 deltaA/min | 7.71 mM | 6.69 mM | 0.023 deltaA/min
